Measurements taken from ChEMBL document CHEMBL4725280, “Structural studies of triazole inhibitors with promising inhibitor effects against antibiotic resistance metallo-β-lactamases” (Bioorg Med Chem, 2020).
pIC50: −log10 of the molar value. ≈ marks a conversion by molar mass, not a printed value. Calls of active or inactive are those of the source. The rule behind the calls is not given here.

What was measured:
GIM-1 protein = GIM-1 protein (Pseudomonas aeruginosa, UniProt Q704V1); assay: Inhibition of beta lactamase GIM-1 in Pseudomonas aeruginosa in presence of nitrocefin as reporter substrate measured after 5 mins by microplate spectrophotometry analysis; details: for pIC50: read-out: IC50
Method in brief: (§1)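 Purified recombinant enzyme (1 nM GIM-1 or NDM-1) in 50 mM HEPES pH 7.2, 100 µM ZnCl2, 400 µg/ml BSA, preincubated with inhibitor at 16 concentrations (0–250 µM) for 5 min at 25 °C. Reporter substrate added at 100 µM: nitrocefin for GIM-1 (A482), imipenem for NDM-1 (A300). Triplicates; IC50 from initial velocities by log[inhibitor]–response fit.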

[1] = Inhibition of beta lactamase NDM1 in Klebsiella pneumoniae in presence of imipenem as reporter substrate measured after 5 mins by microplate spectrophotometry analysis; details: for pIC50: read-out: IC50; method in brief: as §1
[2] = target: Beta-lactamase VIM-2 (Pseudomonas aeruginosa) (UniProt Q9K2N0); assay: (§2) Inhibition of Pseudomonas aeruginosa 3015473 beta lactamase VIM-2 transfected in negative Escherichia coli SNO3 cells assessed as substrate hydrolysis using nitrocefin as substrate at 250 uM incubated for 20 mins measured every 1 mins for 3 hrs by cell-based microplate spectrophotometry analysis relative to control
Method in brief: (§3)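 E. coli SNO3 (β-lactamase-negative) carrying pET26b(+) with blaVIM-2, blaGIM-1 or blaNDM-1; overnight culture adjusted to OD600 1 in LB, inhibitor 250 µM final, IPTG 0.8 mM final, 37 °C 20 min with shaking to induce. Nitrocefin added (1.6 mM final, in 50 mM HEPES pH 7.2, 100 µM ZnCl2), A482 read each minute for 3 h; duplicates.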

Beta-lactamase VIM-2 = Beta-lactamase VIM-2 (Pseudomonas aeruginosa, UniProt Q9K2N0); assay: Inhibition of beta lactamase VIM-2 in Pseudomonas aeruginosa 3015473 in presence of nitrocefin as reporter substrate measured after 5 mins by microplate spectrophotometry analysis; details: for pIC50: read-out: IC50
Method in brief: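 Purified VIM-2 at 1 nM in 50 mM HEPES pH 7.2 with 100 µM ZnCl2 and 400 µg/ml BSA, preincubated with inhibitor (sixteen concentrations, 0–250 µM) for 5 min at 25 °C. Then 100 µM nitrocefin was added and absorbance was followed at 482 nm. Points were run in triplicate, and IC50 was taken from initial velocities by log[inhibitor]–response fitting.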

Klebsiella pneumoniae = assay: as §2, with “Klebsiella pneumonia” for “Pseudomonas aeruginosa 3015473”, “NDM1” for “VIM-2”; method in brief: as §3
[3] = target: GIM-1 protein (Pseudomonas aeruginosa) (UniProt Q704V1); assay: as §2, with “aeruginosa” for “aeruginosa 3015473”, “GIM-1” for “VIM-2”; method in brief: as §3
[4] = target: Beta-lactamase VIM-2 (Pseudomonas aeruginosa) (UniProt Q9K2N0); assay: Synergistic Inhibition of beta lactamase VIM-2 in Pseudomonas aeruginosa K34-7 assessed colony formation by visual inspection in presence of 50 microM 2,5-Dichloro-N-((4-((cyclohexylamino)methyl)-1H-1,2,3-triazol-5-yl)methyl)benzenesulfonamide incubated for 20 hrs by two-fold dilution method
Method in brief: (§4)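 Broth microdilution in Mueller Hinton broth against clinical isolates (P. aeruginosa VIM-2, K. pneumoniae NDM-1, E. coli VIM-29). Meropenem 2-fold series 256–0.0625 µg/mL, with inhibitor at 50 or 125 µM final; 5% DMSO control. Inoculum from 0.5 McFarland suspension in 0.85% NaCl diluted in MH broth, CFU checked on MH agar. 37 °C for 20 h; MIC read visually.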

[5] = target: Beta-lactamase VIM-2 (Pseudomonas aeruginosa) (UniProt Q9K2N0); assay: Inhibition of beta lactamase VIM-2 in Pseudomonas aeruginosa K34-7 assessed colony formation by visual inspection incubated for 20 hrs by two-fold dilution method; method in brief: as §4
Escherichia coli [6] = assay: Synergistic Inhibition of beta lactamase VIM-29 in Escherichia coli 50639799 assessed colony formation by visual inspection in presence of 50 microM (5-((4-iodophenylsulfonamido)methyl)-1H-1,2,3-triazol-4-yl)methyl acetate incubated for 20 hrs by two-fold dilution method; method in brief: as §4
[7] = target: Beta-lactamase VIM-2 (Pseudomonas aeruginosa) (UniProt Q9K2N0); assay: Synergistic Inhibition of beta lactamase VIM-2 in Pseudomonas aeruginosa K34-7 assessed colony formation by visual inspection in presence of 125 microM N-((4-((adamantylamino)methyl)-1H-1,2,3-triazol-5-yl)methyl)-4-iodobenzenesulfonamide incubated for 20 hrs by two-fold dilution method; method in brief: as §4
Escherichia coli [8] = assay: Inhibition of beta lactamase VIM-29 in Escherichia coli 50639799 assessed colony formation by visual inspection incubated for 20 hrs by two-fold dilution method; method in brief: as §4
Escherichia coli [9] = assay: Synergistic Inhibition of beta lactamase VIM-29 in Escherichia coli 50639799 assessed colony formation by visual inspection in presence of 50 microM 2,5-Dichloro-N-((4-((cyclohexylamino)methyl)-1H-1,2,3-triazol-5-yl)methyl)benzenesulfonamide incubated for 20 hrs by two-fold dilution method; method in brief: as §4
[10] = target: Metallo-beta-lactamase type 2 (Klebsiella pneumoniae) (UniProt C7C422); assay: Synergistic Inhibition of beta lactamase NDM1 in Klebsiella pneumoniae K66-45 assessed colony formation by visual inspection in presence of 50 microM (5-((4-iodophenylsulfonamido)methyl)-1H-1,2,3-triazol-4-yl)methyl acetate incubated for 20 hrs by two-fold dilution method; method in brief: as §4
[11] = target: Metallo-beta-lactamase type 2 (Klebsiella pneumoniae) (UniProt C7C422); assay: Synergistic Inhibition of beta lactamase NDM1 in Klebsiella pneumoniae K66-45 assessed colony formation by visual inspection in presence of 125 microM N-((4-((cyclohexylamino)methyl)-1H-1,2,3-triazol-5-yl)methyl)-4-iodobenzenesulfonamide incubated for 20 hrs by two-fold dilution method; method in brief: as §4
[12] = target: Metallo-beta-lactamase type 2 (Klebsiella pneumoniae) (UniProt C7C422); assay: Synergistic Inhibition of beta lactamase NDM1 in Klebsiella pneumoniae K66-45 assessed colony formation by visual inspection in presence of 125 microM N-((4-((adamantylamino)methyl)-1H-1,2,3-triazol-5-yl)methyl)-4-iodobenzenesulfonamide incubated for 20 hrs by two-fold dilution method; method in brief: as §4
[13] = target: Metallo-beta-lactamase type 2 (Klebsiella pneumoniae) (UniProt C7C422); assay: Inhibition of beta lactamase NDM1 in Klebsiella pneumoniae K66-45 assessed colony formation by visual inspection incubated for 20 hrs by two-fold dilution method; method in brief: as §4
[14] = target: Metallo-beta-lactamase type 2 (Klebsiella pneumoniae) (UniProt C7C422); assay: Synergistic Inhibition of beta lactamase NDM1 in Klebsiella pneumoniae K66-45 assessed colony formation by visual inspection in presence of 50 microM 2,5-Dichloro-N-((4-((cyclohexylamino)methyl)-1H-1,2,3-triazol-5-yl)methyl)benzenesulfonamide incubated for 20 hrs by two-fold dilution method; method in brief: as §4
[15] = target: Beta-lactamase VIM-2 (Pseudomonas aeruginosa) (UniProt Q9K2N0); assay: Synergistic Inhibition of beta lactamase VIM-2 in Pseudomonas aeruginosa K34-7 assessed colony formation by visual inspection in presence of 125 microM N-((4-((cyclohexylamino)methyl)-1H-1,2,3-triazol-5-yl)methyl)-4-iodobenzenesulfonamide incubated for 20 hrs by two-fold dilution method; method in brief: as §4
[16] = target: Beta-lactamase VIM-2 (Pseudomonas aeruginosa) (UniProt Q9K2N0); assay: Synergistic Inhibition of beta lactamase VIM-2 in Pseudomonas aeruginosa K34-7 assessed colony formation by visual inspection in presence of 50 microM (5-((4-iodophenylsulfonamido)methyl)-1H-1,2,3-triazol-4-yl)methyl acetate incubated for 20 hrs by two-fold dilution method; method in brief: as §4

Sequence of GIM-1 protein (Pseudomonas aeruginosa) (Q704V1 as listed by the source): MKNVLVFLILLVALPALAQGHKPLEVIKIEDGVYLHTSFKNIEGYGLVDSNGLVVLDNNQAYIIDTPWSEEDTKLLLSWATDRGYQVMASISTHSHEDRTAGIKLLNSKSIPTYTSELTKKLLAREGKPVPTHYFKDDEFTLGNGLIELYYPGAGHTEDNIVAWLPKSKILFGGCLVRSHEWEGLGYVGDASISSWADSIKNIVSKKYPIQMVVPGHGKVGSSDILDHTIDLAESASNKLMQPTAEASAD
Sequence of GIM-1 protein (Q704V1 whole entry): as the sequence (Q704V1 as listed by the source) above
Sequence of Metallo-beta-lactamase type 2 (Klebsiella pneumoniae) (C7C422 whole entry): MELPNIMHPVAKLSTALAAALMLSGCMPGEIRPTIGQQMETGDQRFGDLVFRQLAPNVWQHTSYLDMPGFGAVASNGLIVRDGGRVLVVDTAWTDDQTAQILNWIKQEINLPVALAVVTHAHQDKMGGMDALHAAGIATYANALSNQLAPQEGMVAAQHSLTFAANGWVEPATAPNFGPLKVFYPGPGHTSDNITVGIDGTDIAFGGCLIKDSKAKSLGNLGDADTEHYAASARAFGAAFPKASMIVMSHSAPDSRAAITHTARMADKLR

| Compound | pIC50 (GIM-1 protein) | inhibition [2] | pIC50 (Beta-lactamase VIM-2) | inhibition (Klebsiella pneumoniae) | inhibition [3] | pIC50 [1] | also measured |
| --- | --- | --- | --- | --- | --- | --- | --- |
| COCc1nn[nH]c1CNS(=O)(=O)c1ccc(I)cc1 | 3.77 | 51% | 4.82 | inactive | 11% |  | IC50 [1]: Not Active |
| O=S(=O)(NCc1[nH]nnc1CNC(c1ccccc1)(c1ccccc1)c1ccccc1)c1ccc(I)cc1 | 3.45 | 19% | < 3.60 | inactive | 3% | 4.09 |  |
| O=S(=O)(NCc1[nH]nnc1CNCc1ccccc1)c1ccc(I)cc1 |  |  |  |  |  |  | IC50 (Beta-lactamase VIM-2): Nd(Insoluble) |
| CC(=O)OCc1nn[nH]c1CNS(=O)(=O)c1ccc(I)cc1 | 4.32 |  | 4.64 |  |  | 3.64 |  |
| O=S(=O)(NCc1[nH]nnc1CNC12CC3CC(CC(C3)C1)C2)c1ccc(I)cc1 | 4.74 | 96% | 6.80 | 17% | 22% |  |  |
| Cc1ccc(S(=O)(=O)NCc2[nH]nnc2COC(C)(C)C)cc1 | 3.89 | 60% | 5.14 | inactive | 4.5% | 3.85 |  |
| NCc1nn[nH]c1CNS(=O)(=O)c1ccccc1 |  | 29% | 4.64 | inactive | inactive |  | IC50 (GIM-1 protein): Not Active; IC50 [1]: Not Active |
| Cc1ccc(S(=O)(=O)NCc2[nH]nnc2CNC2CCCCC2)cc1 |  | 82% | 5.82 | inactive | 2.3% | 3.84 | IC50 (GIM-1 protein): Not Active |
| CC(C)OCc1nn[nH]c1CNS(=O)(=O)c1ccc(I)cc1 | 3.71 | 85% | 6.28 | inactive | 11% |  | IC50 [1]: Not Active |
| Cc1ccc(S(=O)(=O)NCc2[nH]nnc2CNC23CC4CC(CC(C4)C2)C3)cc1 | 4.08 | 84% | 5.64 | inactive | inactive |  |  |
| C[C@@H](O)[C@H]1C(=O)N2C(C(=O)O)=C(S[C@@H]3CN[C@H](C(=O)N(C)C)C3)[C@H](C)[C@H]12 |  |  |  |  |  |  | MIC [4]: 8 µg/mL; MIC [5]: 64 µg/mL (≈ 167 µM); MIC (Escherichia coli [6]): 1 µg/mL; MIC [7]: 16 µg/mL; MIC (Escherichia coli [8]): 16 µg/mL (≈ 41.7 µM); MIC (Escherichia coli [9]): 16 µg/mL; MIC [10]: 64 µg/mL; MIC [11]: 64 µg/mL; MIC [12]: 32 µg/mL; MIC [13]: 32 µg/mL (≈ 83.4 µM); MIC [14]: 32 µg/mL; MIC [15]: 8 µg/mL; MIC [16]: 1 µg/mL |
| COc1ccc(CSCc2nn[nH]c2CNS(=O)(=O)c2ccc(I)cc2)cc1 | 3.64 | 45% | 4.68 | 34% | 33% |  |  |
| O=S(=O)(NCc1[nH]nnc1CNC12CC3CC(CC(C3)C1)C2)c1cc(Cl)ccc1Cl |  | inactive | 6.92 | inactive | 21% |  | IC50 (GIM-1 protein): Nd(Insoluble) |
| O=S(=O)(NCc1[nH]nnc1CNC1CCCCC1)c1cc(Cl)ccc1Cl |  | 94% | 6.64 | inactive | 7% | 4.01 | IC50 (GIM-1 protein): Not Active |
| O=S(=O)(NCc1[nH]nnc1CNC1CCCCC1)c1ccc(I)cc1 | 4.16 | 95% | 7.17 | inactive | 3% | 3.83 |  |
